Consider 96 molecules from ChEMBL document CHEMBL4513216, “Probing the Open Global Health Chemical Diversity Library for Multistage-Active Starting Points for Next-Generation Antimalarials” (ACS Infect Dis, 2020).

A short description of the data set: Toxicity liver stage against HepG2, at 10uM. Format: cell-based. More on the design: test concentration 10 uM, cell line HepG2-A16-CD81EGFP. The conditions noted are these: human, HepG2-A16-CD81EGFP cells; read-out: INHIBITION
The method in brief:
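Uninfected HepG2-A16-CD81EGFP cells, 3 × 10^3 per well, 1536-well, plated on prespotted compound at 10 μM final, parasite-free screening media added to match infected plates; puromycin 10 μM positive, DMSO 0.5% negative; run in parallel with 48 h PbLuc assay at 37 °C, 5% CO2; viability by CellTiter-Glo luminescence, normalized to controls.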
As to `CCNC(=O)O[C@H]1COCCN(c2nc3ccccc3s2)C1`, the cytotoxicity at 10 µM was -3.04%.
With `Cn1ncc2c1NC(=O)CC2c1cccs1` (stereo unspecified), the cytotoxicity at 10 µM is -0.585%.
In the case of `COc1ccccc1OCC(=O)NCC(C)(O)C1CC1` (stereo unspecified), the cytotoxicity at 10 µM is -0.419%.
On to `CC(C)(C)C(O)CCNC(=O)c1ccc(F)cc1Cl` (stereo unspecified), for which the cytotoxicity at 10 µM is 0.0701%.
To `O=C(c1ccnnc1)N1CC[C@@H](O)[C@@H]1Cc1ccccc1` belongs 5.03%; to `O=S(=O)(c1cccc(F)c1)N1C[C@@H]2COC[C@]2(COCC2CC2)C1`, 12.5%; to `Cc1cnc(C(=O)N2CCC3(CC2)CC(c2ccncc2)C(=O)N3)cn1` (stereo unspecified), 9.14%.
Regarding `CC(C)NC(=O)N1CCN(S(C)(=O)=O)CC2(CNC(=O)C2)C1` (stereo unspecified), the cytotoxicity at 10 µM was 8.71%.
To `COc1ccc(OCC(=O)n2nc(C)c(C)c2C)cc1` belongs -6.32%; to `Cc1cc(=O)[nH]c(NC2CCN(S(=O)(=O)c3ccccc3)CC2)n1`, -3.02%; to `O=C(c1ccncc1)N1CCc2[nH]nc(Nc3ccccc3)c2C1`, 3.13%.
Turning to `Cc1c[nH]c(C2COCCN2C(=O)CCc2c(C)n[nH]c2C)n1` (stereo unspecified), the cytotoxicity at 10 µM was -0.615%.
With `CCCNC(=O)C1(Cc2cc(-c3ccccc3)no2)CCN(C(C)=O)C1` (stereo unspecified), the cytotoxicity at 10 µM stood at 6.6%.
For `N#Cc1cnc2c(F)cc(F)cc2c1NC1CCN(CC(N)=O)CC1`, the cytotoxicity at 10 µM was -2.89%.
Consider `CN(C)c1ccc(CNC(=O)Nc2ccc(S(=O)(=O)C(F)F)cc2)cc1`, for which the cytotoxicity at 10 µM worked out at 9.25%.
Take `NC(=O)C(NC(=O)c1ccc(NC2CC2)nc1)c1ccccc1` (stereo unspecified): the cytotoxicity at 10 µM came to 10.8%.
For the molecule `CC(=O)c1cc(Br)cc(F)c1OCC(=O)NC1CC1`, the cytotoxicity at 10 µM is -6.16%.
To `NC1(c2nc(-c3cccs3)cc(=O)[nH]2)CCCCC1` belongs 6.03%.
With `N#CCCN(CC1CCOC1)S(=O)(=O)c1cccc(Cl)c1` (stereo unspecified), the cytotoxicity at 10 µM is 3.81%.
For `NCC1(CN2CCOCC2)CCCCC1` the value was 3.23%.
Regarding `COC1CCN(c2ccc(F)cc2CN(C)CC(N)=O)CC1`, the cytotoxicity at 10 µM was -6.91%.
In the case of `CN(CCNC(=O)c1ccnc(-n2ccnc2)c1)C1CC1`, the cytotoxicity at 10 µM worked out at 3.31%.
To `Cc1cc(CC(=O)NCC(O)COc2ccc(F)c(F)c2)n[nH]1` (stereo unspecified) belongs -7.66%; to `CCS(=O)(=O)CC(=O)NC(C)c1ccccc1Oc1ccccc1` (stereo unspecified), -2.97%; to `CC1CCCCN1CCNC(=O)c1ccccc1N1CCOCC1` (stereo unspecified), -4.14%.
On to `Cc1cc(N2CCN(c3ccc(=O)[nH]n3)CC2)nc(-c2ccncc2)n1`, for which the cytotoxicity at 10 µM was -5.19%.
For `CCc1n[nH]c(C2CN(C(=O)c3cc(C4CC4)on3)CCO2)n1` (stereo unspecified), the cytotoxicity at 10 µM was -6.43%.
Consider `CC(=O)c1ccc(C(=O)NCC2Cc3ccccc3O2)s1` (stereo unspecified), for which the cytotoxicity at 10 µM stood at 3.82%.
For `NCc1csc(CCc2ccccc2)n1`, the cytotoxicity at 10 µM was -0.138%.
As to `Nc1nccnc1C(=O)N1CCN(Cc2cccc3ccccc23)CC1`, the cytotoxicity at 10 µM was -108%.
Turning to `CN(Cc1nc(-c2ccccc2)c[nH]1)C(=O)NCC(=O)NC(C)(C)C`, the cytotoxicity at 10 µM was 13.4%.
For `COCCCn1ccc(NC(=O)NCCc2cccnc2)n1`, the cytotoxicity at 10 µM is -0.996%.
Turning to `Cc1ccc(-c2nnc(C(C)NCCn3cc(C)cn3)o2)cc1` (stereo unspecified), the cytotoxicity at 10 µM is -15.8%.
For `Cc1cccc(CNCC2COC3(CCCCC3)O2)c1C` (stereo unspecified) the value was -139%; for `N#CCCNC(=O)CN1CCC(c2cc3ccccc3[nH]2)CC1`, 0.91%; for `CNC(=O)Cn1nnc(-c2cc3ccccc3o2)n1`, 5.65%.
Turning to `CS(=O)(=O)CCNC(=O)N(Cc1ccoc1)C1CCCCC1`, the cytotoxicity at 10 µM stood at 5.72%.
`NC(=O)CN1CCCN(C(=O)COc2cccc(F)c2)CC1`: the cytotoxicity at 10 µM is -1.97%.
To `CN(C)C(=O)N1CCN(c2cc(N3CCCC3CO)ncn2)CC1` (stereo unspecified) belongs -1.81%.
For `Cc1nc(C)c(COc2ccc(N(C)S(C)(=O)=O)cc2)s1` the value was 23.2%.
`Cc1ccc(NCc2cc(C#N)ccc2F)cc1-n1nnnc1C`: the cytotoxicity at 10 µM is -1.66%.
On to `O=C(c1c(O)cc(F)cc1F)N1CCc2cnccc21`, for which the cytotoxicity at 10 µM is -4.18%.
In the case of `N#CC1C(=O)Nc2c(cnn2C2CCCC2)C12CCCC2` (stereo unspecified), the cytotoxicity at 10 µM is -7.54%.
Regarding `Cc1cc(CN(C)C2CCCN(c3cccnn3)C2)on1` (stereo unspecified), the cytotoxicity at 10 µM was determined as 16%.
Regarding `CCN(CC)C(=O)CCNC(=O)N1CCC(c2ccccc2)C1` (stereo unspecified), the cytotoxicity at 10 µM was -3.26%.
Consider `COc1ccc(OCc2cc(C(=O)N3CCC(O)CC3)n[nH]2)c(Cl)c1`, for which the cytotoxicity at 10 µM is -1.69%.
`CC(C)n1ccnc1C1CCCN(Cc2ccc(F)c(F)c2)C1` (stereo unspecified): the cytotoxicity at 10 µM came out at 3.89%.
For `Cc1ccc(OCC(=O)N2CCN[C@H]3CS(=O)(=O)C[C@H]32)cn1` the value was -2.7%; for `CC(C)N1CCC(CC(=O)N(C)C(C)c2cncs2)CC1` (stereo unspecified), 3.65%.
On to `O=C(NCCc1cccs1)C1(N2CCCCC2)Cc2ccccc2C1`, for which the cytotoxicity at 10 µM was -4.86%.
For `CCC[C@@H]1CN(c2ncnc3ccsc23)C[C@H]1NS(C)(=O)=O`, the cytotoxicity at 10 µM was 3.73%.
Take `CCOCCNC(=O)c1cccc(S(=O)(=O)NC[C@@H]2C[C@H](F)CN2)c1`: the cytotoxicity at 10 µM was -18.8%.
Regarding `Cc1cc(C(=O)N2CCN(C(=O)CC(C)C)[C@@H]3CS(=O)(=O)C[C@@H]32)no1`, the cytotoxicity at 10 µM was -5.45%.
As to `CSc1nccc(NCC2CNCCOC2)n1` (stereo unspecified), the cytotoxicity at 10 µM is -5.13%.
Consider `COCc1ncc(-c2nccn2CCS(C)(=O)=O)cn1`, for which the cytotoxicity at 10 µM is -17.2%.
Take `CC(C)Cc1nc(CS(C)(=O)=O)n(-c2ccccn2)n1`: the cytotoxicity at 10 µM came out at 1.66%.
Take `Cc1noc(-c2ccc(N(C)Cc3ccncc3C)nc2)n1`: the cytotoxicity at 10 µM is -15.1%.
For the molecule `O=C1CCCCCN1Cc1cccc(OC(F)F)c1`, the cytotoxicity at 10 µM was -6.4%.
As to `COc1cccc(C2CCN2C(=O)c2cnccn2)c1` (stereo unspecified), the cytotoxicity at 10 µM came to 12.2%.
Turning to `CN1CCCCCC1C(=O)NCCCn1ncc2ccccc21` (stereo unspecified), the cytotoxicity at 10 µM is -1.43%.
`CC(=O)N1CCCn2nc(CNS(=O)(=O)Cc3ccccc3)cc2C1`: the cytotoxicity at 10 µM is -6.19%.
As to `Cc1cccc(-c2nc(CN3CCOCS3(=O)=O)c(C)o2)c1`, the cytotoxicity at 10 µM was found to be 2.01%.
For `CN(C)CC1(O)CCN(C(=O)c2ccc(-n3cnnc3)cc2Cl)C1` (stereo unspecified) the value was -5.06%; for `COCCN1CCN(Cc2ccc(OCc3nccn3C)cc2)CC1`, -7.11%.
For `Cc1cc(C)c(CNC(=O)N(C)Cc2cccc(C#N)c2)c(=O)[nH]1`, the cytotoxicity at 10 µM was -5.49%.
For `Cc1ncc2c(n1)CN(CC(=O)NCCOc1ccccc1)CC2`, the cytotoxicity at 10 µM is -8.66%.
`Cc1nc(CN2CCc3nn(C)c(=O)cc3C2)oc1C`: the cytotoxicity at 10 µM is -2.74%.
Take `Cc1cc(C)n(CC2CCCN2C(=O)c2cccc(C#N)c2)n1` (stereo unspecified): the cytotoxicity at 10 µM is -9.19%.
For `Cc1ccc(-c2nc(C(=O)N3CCOCC3)cs2)c(C)c1` the value was 0.22%; for `CC(C)c1ccc(OCCC(=O)N2CCCN(C(N)=O)CC2)cc1`, -15.5%; for `Cn1cc(C(=O)NCC2CCN(C(=O)NC3CCCCC3)CC2)cn1`, -4.92%.
For `Cc1ccc(-c2n[nH]cc2CNCC2CCN(CC(C)O)CC2)cc1` (stereo unspecified) the value was -16.6%.
As for `Cc1nn(C)c(Cl)c1C1CCCN1C(=O)c1ccnn1C` (stereo unspecified), the cytotoxicity at 10 µM was -4.87%.
As to `c1ccc(-c2noc(CNC3CCc4ncnn4C3)n2)nc1` (stereo unspecified), the cytotoxicity at 10 µM is -11.7%.
As to `Cc1noc(C2CCN(C(=O)CCNc3ncccn3)CC2)n1`, the cytotoxicity at 10 µM is -6.38%.
For `Cc1ccc(SCC(=O)NS(=O)(=O)c2ccc3c(c2)OCCO3)cc1` the value was -22.1%.
As for `Cc1ccccc1CN(C)Cc1nc2c(cnn2C)c(=O)[nH]1`, the cytotoxicity at 10 µM is 2.51%.
With `CCN(CC)C(=O)CN1CCc2c(nc(C3CCNCC3)nc2NC)C1`, the cytotoxicity at 10 µM amounted to 5.07%.
On to `C[C@@H](NCc1cccc(Cl)c1)c1onc(-c2ccc(F)cc2)c1C(=O)O`, for which the cytotoxicity at 10 µM turned out to be 0.258%.
On to `N[C@@H](Cc1ccccc1)c1nnc(S(=O)(=O)Cc2cccc(Cl)c2)o1`, for which the cytotoxicity at 10 µM was 7.87%.
Regarding `COc1ccc(C[C@H]2CN(c3nnc(C)s3)CC[C@@H]2OC)cc1`, the cytotoxicity at 10 µM was -3.23%.
Take `O=C(c1ccco1)N1CCc2c(COCC3CC3)cncc2C1`: the cytotoxicity at 10 µM is -71.3%.
As to `CC(C)n1nc(CNc2ncccn2)c2c1CN(C)CC2`, the cytotoxicity at 10 µM is -142%.
With `Cc1noc(C)c1CN1CC[C@H]2OCC[C@@H](C(=O)NCC3CC3)[C@@H]2C1`, the cytotoxicity at 10 µM was -8.55%.
To `COCC(=O)Nc1ccc2c(c1)C1(CCOCC1)CN2CCF` belongs -99.6%; to `CCN1CCC2(CN(C(=O)N(C)C)CC23CCNCC3)C1=O` (stereo unspecified), 4.29%; to `COCCN1CCc2c(c(COc3cccnc3)nn2C)C1`, -113%.
In the case of `Cn1cc(CN2C[C@@H]3CCCO[C@@H]3[C@H](N3CCCC3=O)C2)cn1`, the cytotoxicity at 10 µM was found to be 1.27%.
For `O=C(N[C@@H]1CN(c2ncccn2)C[C@@H]2CCCO[C@@H]21)c1ccnnc1` the value was 6.32%.
`Fc1cnc(N2CCCC3(CCN(Cc4ccco4)C3)C2)nc1` (stereo unspecified): the cytotoxicity at 10 µM was -84.9%.
As for `CC(C)NC(=O)N1CCC2(CC1)NC(=O)CC2c1ccncc1` (stereo unspecified), the cytotoxicity at 10 µM is -2.94%.
Regarding `CC(C)NC(=O)N1CCCn2cnc(CO)c2C1`, the cytotoxicity at 10 µM was -151%.
`CN(CCO)Cc1nnc(C2CCN(CC3[C@H]4CNC[C@@H]34)CC2)n1C` (stereo partly specified): the cytotoxicity at 10 µM is -0.517%.
As for `O=C(c1ccncc1)N1C[C@H]2CC[C@@H](C1)N(C(=O)C1CCCC1)C2`, the cytotoxicity at 10 µM is 6.77%.
As for `CC(c1cn2ccsc2n1)n1cc2[nH]cccc-2c1=O` (stereo unspecified), the cytotoxicity at 10 µM was -1.97%.
For `Cc1cc2cccc(NC(=O)N3CC[C@H]4CC[C@@H](C3)N4C)c2o1` the value was 7.89%.
